In ChEMBL document CHEMBL2384907, “Identification of substituted pyrimido[5,4-b]indoles as selective Toll-like receptor 4 ligands” (J Med Chem, 2013):

Key:
Format in all cases: cell-based
[1] = target: Toll-like receptor 4 (Homo sapiens) (UniProt O00206); assay: Activation of TLR4 in human PBMC cells assessed as AUC of IL8 release at 10 uM after 18 hrs by ELISA relative to N-cyclohexyl-2-(4-oxo-3-phenyl-4,5-dihydro-3H-pyrimido[5,4-b]indol-2-ylthio)acetamide
How it was run: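 Human PBMC from buffy coats, 1 × 10^6/mL in complete RPMI, 18 h at 37 °C, 5% CO2 with compound at 10 μM; IL-8 in supernatant by ELISA, normalized to reference hit set at 100. LPS 10 ng/mL positive control.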

[2] = target: T1, Toll-like receptor 4 (Mus musculus) (UniProt Q9QUK6); assay: Activation of mouse TLR4 transfected in HEK293 cells after 18 hrs by SEAP assay relative to N-cyclohexyl-2-(4-oxo-3-phenyl-4,5-dihydro-3H-pyrimido[5,4-b]indol-2-ylthio)acetamide
T1 sequence (whole entry): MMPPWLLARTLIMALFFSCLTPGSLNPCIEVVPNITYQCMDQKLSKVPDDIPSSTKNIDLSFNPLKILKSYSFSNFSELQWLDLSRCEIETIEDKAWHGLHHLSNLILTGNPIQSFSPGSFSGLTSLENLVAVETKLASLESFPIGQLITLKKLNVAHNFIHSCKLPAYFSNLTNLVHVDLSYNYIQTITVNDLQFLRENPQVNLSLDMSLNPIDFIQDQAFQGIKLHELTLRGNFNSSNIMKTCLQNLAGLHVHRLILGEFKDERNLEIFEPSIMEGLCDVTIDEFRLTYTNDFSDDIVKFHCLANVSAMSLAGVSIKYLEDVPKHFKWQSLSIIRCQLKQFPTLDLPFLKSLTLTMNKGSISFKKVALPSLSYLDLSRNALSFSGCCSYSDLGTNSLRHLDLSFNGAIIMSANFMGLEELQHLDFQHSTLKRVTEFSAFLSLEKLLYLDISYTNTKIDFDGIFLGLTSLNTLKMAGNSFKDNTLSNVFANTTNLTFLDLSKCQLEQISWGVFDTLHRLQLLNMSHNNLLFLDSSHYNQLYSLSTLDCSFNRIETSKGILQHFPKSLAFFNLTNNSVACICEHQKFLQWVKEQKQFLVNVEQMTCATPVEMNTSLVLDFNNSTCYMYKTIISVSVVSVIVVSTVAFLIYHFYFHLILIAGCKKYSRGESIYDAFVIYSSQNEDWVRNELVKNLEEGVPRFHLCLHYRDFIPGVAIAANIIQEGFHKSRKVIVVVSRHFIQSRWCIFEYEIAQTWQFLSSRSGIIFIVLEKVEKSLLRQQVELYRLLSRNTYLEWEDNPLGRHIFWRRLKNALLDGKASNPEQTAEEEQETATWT
How it was run: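 Mouse TLR4 HEK-Blue cells (2.5 × 10^4/well) given titrated doses 312 nM–10 μM for 18 h, 0.5% DMSO vehicle; SEAP at 630 nm. Percent-activity curves, AUC by trapezoid method, normalized to reference hit set at 100. LPS 10 ng/mL control.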

[3] = target: T1, Toll-like receptor 4 (Mus musculus); assay: Activation of TLR4 in C57BL/6 mouse BMDC cells assessed as AUC of IL6 release after 18 hrs by ELISA relative to N-cyclohexyl-2-(4-oxo-3-phenyl-4,5-dihydro-3H-pyrimido[5,4-b]indol-2-ylthio)acetamide
How it was run: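 C57BL/6 bone marrow DC, 10^5 cells/well in RPMI-10% FCS, 18 h at 37 °C with titrated doses 312 nM–10 μM; supernatant IL-6 by ELISA. Each curve converted to percent activity (background subtracted, plate-adjusted), AUC by trapezoid method, normalized to reference hit set at 100 per experiment. LPS 10 ng/mL positive control; 0.5% DMSO vehicle.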

[4] = target: Toll-like receptor 4 (Homo sapiens) (UniProt O00206); assay: Activation of human TLR4 transfected in HEK293 cells after 18 hrs by SEAP assay relative to N-cyclohexyl-2-(4-oxo-3-phenyl-4,5-dihydro-3H-pyrimido[5,4-b]indol-2-ylthio)acetamide; parameters: concentration or dose not given beside the values
How it was run: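 Human TLR4 HEK-Blue cells (2.5 × 10^4/well) given compound at 10 μM for 18 h, 0.5% DMSO vehicle; SEAP in supernatant read at 630 nm, normalized to reference hit set at 100. LPS 10 ng/mL positive control.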

[5] = target: T1, Toll-like receptor 4 (Mus musculus); assay: Activation of TLR4 in C57BL/6 mouse BMDC cells assessed as AUC of IP10 release at 5 uM after 18 hrs by ELISA relative to N-cyclohexyl-2-(4-oxo-3-phenyl-4,5-dihydro-3H-pyrimido[5,4-b]indol-2-ylthio)acetamide

Sequence of Toll-like receptor 4 (Homo sapiens) (O00206 whole entry): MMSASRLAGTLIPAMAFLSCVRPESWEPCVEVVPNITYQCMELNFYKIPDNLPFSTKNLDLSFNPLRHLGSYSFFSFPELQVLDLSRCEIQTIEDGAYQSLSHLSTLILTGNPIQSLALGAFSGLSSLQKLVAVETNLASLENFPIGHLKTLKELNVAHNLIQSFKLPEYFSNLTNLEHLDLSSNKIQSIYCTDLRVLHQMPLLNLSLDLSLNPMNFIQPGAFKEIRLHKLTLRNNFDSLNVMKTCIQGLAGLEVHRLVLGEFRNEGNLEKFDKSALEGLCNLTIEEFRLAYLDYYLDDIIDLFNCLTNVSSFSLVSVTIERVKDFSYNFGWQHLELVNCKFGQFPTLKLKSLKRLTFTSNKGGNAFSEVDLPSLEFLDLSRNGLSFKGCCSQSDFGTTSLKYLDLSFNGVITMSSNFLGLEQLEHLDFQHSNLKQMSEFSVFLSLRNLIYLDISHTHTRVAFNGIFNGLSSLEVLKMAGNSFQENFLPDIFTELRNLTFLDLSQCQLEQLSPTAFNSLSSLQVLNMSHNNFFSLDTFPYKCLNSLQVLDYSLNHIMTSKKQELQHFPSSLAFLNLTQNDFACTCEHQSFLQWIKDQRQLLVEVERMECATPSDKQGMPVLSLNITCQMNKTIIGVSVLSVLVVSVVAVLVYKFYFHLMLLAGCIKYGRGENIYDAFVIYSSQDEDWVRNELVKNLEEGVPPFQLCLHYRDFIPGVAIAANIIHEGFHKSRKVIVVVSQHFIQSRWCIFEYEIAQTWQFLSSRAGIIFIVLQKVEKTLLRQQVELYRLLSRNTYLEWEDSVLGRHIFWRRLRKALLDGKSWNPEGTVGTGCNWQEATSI

| Structure (SMILES) | Activity [1] [%] | Activity [2] [%] | Activity [3] [%] | Activity [4] [%] | Activity [5] [%] |
| --- | --- | --- | --- | --- | --- |
| Cc1cccc(NC(=O)CSc2nc3c([nH]c4ccccc43)c(=O)n2-c2ccccc2)c1 | 54 | 13 | 19 | 116 | 55 |
| CC(C)CNC(=O)CSc1nc2c([nH]c3ccccc32)c(=O)n1-c1ccccc1 | 11 | 24 | 44 | 21 | 53 |
| CCC(CC)NC(=O)CSc1nc2c([nH]c3ccccc32)c(=O)n1-c1ccccc1 | < 1 | 8 | < 10 | 11 | 26 |
| O=C(CSc1nc2c([nH]c3ccccc32)c(=O)n1-c1ccccc1)Nc1nccs1 | 5 | 2 | 1 | 12 | < 1 |
| O=C(CSc1nc2c([nH]c3ccccc32)c(=O)n1-c1ccccc1)Nc1cccc(F)c1 | 13 | 11 | 14 | 39 | 45 |
| O=C(CSc1nc2c([nH]c3ccccc32)c(=O)n1-c1ccccc1)Nc1ccc2cn[nH]c2c1 | 7 | < 1 | 3 | < 1 | < 1 |
| O=C(CSc1nc2c([nH]c3ccccc32)c(=O)n1-c1ccccc1)NC1CCNCC1 | 17 | < 1 | < 1 | < 1 | < 1 |
| CCCC(C)NC(=O)CSc1nc2c([nH]c3ccccc32)c(=O)n1-c1ccccc1 (stereo not given) | 6 | 17 | 12 | 13 | 55 |
| CCCCCNC(=O)CSc1nc2c([nH]c3ccccc32)c(=O)n1-c1ccccc1 | 25 | 42 | 40 | 23 | 40 |
| O=C(CSc1nc2c([nH]c3ccccc32)c(=O)n1-c1ccc(F)cc1)NC1CCCCC1 | 5 | 41 | 48 | 51 | 72 |
| O=C(CSc1nc2c3ccccc3nc-2c(O)n1-c1ccccc1)NCC1CCCO1 (stereo not given) | 8 | 21 | < 23 | 13 | 54 |
| CCCCCCNC(=O)CSc1nc2c([nH]c3ccccc32)c(=O)n1-c1ccccc1 | 7 | 4 | < 1 | 8 | < 1 |
| O=C(CSc1nc2c([nH]c3ccccc32)c(=O)n1C1CCCCC1)NC1CCCC1 | 14 | 19 | 47 | 33 | 47 |
| CN(C(=O)CSc1nc2c3ccccc3n(C)c2c(=O)n1-c1ccccc1)C1CCCCC1 | 5 | 1 | < 1 | < 1 | < 1 |
| O=C(CSc1nc2c([nH]c3ccccc32)c(=O)n1-c1ccccc1)Nc1ccc(F)cc1 | 107 | 81 | 103 | 108 | 70 |
| O=C(CSc1nc2c([nH]c3ccccc32)c(=O)n1-c1ccccc1)Nc1ccccc1 | 15 | 21 | 11 | 31 | 44 |
| CCCCCCCCCCCCn1c2ccccc2c2nc(SCC(=O)NC3CCCCC3)n(-c3ccccc3)c(=O)c21 | < 1 | 4 | < 1 | 10 | < 1 |

| Structure (SMILES) | Activity [1] [%] | Activity [2] [%] | Activity [3] [%] | Activity [4] [%] | Activity [5] [%] |
| --- | --- | --- | --- | --- | --- |
| CC(C)CCNC(=O)CSc1nc2c([nH]c3ccccc32)c(=O)n1-c1ccccc1 | 53 | 56 | 61 | 38 | 62 |
| O=C(CSc1nc2c([nH]c3ccccc32)c(=O)n1CCc1ccccc1)NC1CCCCC1 | 5 | 1 | < 1 | 1 | < 1 |
| CC(C)(C)CCNC(=O)CSc1nc2c([nH]c3ccccc32)c(=O)n1-c1ccccc1 | 95 | 126 | 99 | 72 | 85 |
| O=C(CSc1nc2c([nH]c3ccccc32)c(=O)n1-c1ccccc1)Nc1ccccc1F | 61 | 43 | 36 | 71 | 54 |
| O=C(CSc1nc2c([nH]c3ccccc32)c(=O)n1-c1ccccc1)NCc1ccco1 | 15 | 5 | 18 | 27 | 26 |
| COC(=O)CCCn1c2ccccc2c2nc(SCC(=O)NC3CCCCC3)n(-c3ccccc3)c(=O)c21 | 124 | 9 | 4 | 19 | 19 |
| O=C(CSc1nc2c([nH]c3ccccc32)c(=O)n1-c1ccccc1)NC1CCC1 | 19 | 18 | 35 | 32 | 66 |
| O=C(CSc1nc2c([nH]c3ccccc32)c(=O)n1-c1ccc2ccccc2c1)NC1CCCCC1 | < 1 | 6 | 3 | 3 | < 1 |
| CC(C)(C)NC(=O)CSc1nc2c([nH]c3ccccc32)c(=O)n1-c1ccccc1 | 5 | < 1 | < 1 | 6 | < 1 |
| O=C(CSc1nc2c([nH]c3ccccc32)c(=O)n1-c1ccccc1)NC1CCCC1 | 5 | 28 | 53 | 23 | 52 |
| O=C(CSc1nc2c([nH]c3ccccc32)c(=O)n1-c1ccccc1)NC1CCCCCCC1 | 73 | 95 | 114 | 64 | 98 |
| CCCCCn1c2ccccc2c2nc(SCC(=O)NC3CCCCC3)n(-c3ccccc3)c(=O)c21 | 1 | 6 | 5 | 11 | < 1 |
| CCNC(=O)CSc1nc2c([nH]c3ccccc32)c(=O)n1-c1ccccc1 | 4 | < 1 | < 1 | 8 | < 1 |
| CCCCCCCC/C=C\CCCCCCCC(=O)OC[C@H](COP(=O)(O)OCCNC(=O)CSc1nc2c([nH]c3ccccc32)c(=O)n1-c1ccccc1)OC(=O)CCCCCCC/C=C\CCCCCCCC | < 1 | < 1 | < 1 | < 1 | < 1 |
| CCCCNC(=O)CSc1nc2c([nH]c3ccccc32)c(=O)n1-c1ccccc1 | 29 | 31 | 49 | 32 | 61 |
| O=C(CSc1nc2c([nH]c3ccccc32)c(=O)n1-c1ccccc1)Nc1ccc2ccccc2c1 | < 1 | 2 | < 1 | 21 | < 1 |
| NC(=O)Cn1c2ccccc2c2nc(SCC(=O)NC3CCCCC3)n(-c3ccccc3)c(=O)c21 | 4 | 8 | 1 | 11 | 1 |
